Laboratory results: ChEMBL document CHEMBL1914299, “Synthesis and antitumor activity of β-carboline 3-(substituted-carbohydrazide) derivatives” (Bioorg Med Chem, 2011)
pIC50: −log10 of the molar value. Activity calls are given as the source filed them. The rule behind the calls is not given here.

How the values were obtained:
[1] = system: Mus musculus; experiment: Antitumor activity against mouse Ehrlich Ascitic tumor xenografted in BALB/c mouse assessed as reduction of tumor volume in paw at 10 mg/kg, ip administered every 3 days for 15 days measured on day 9 by plethysmograph analysis; assay type: functional, organism-based; parameters: dose 10 mg/kg
[2] = system: Mus musculus; experiment: Antitumor activity against mouse Ehrlich Ascitic tumor xenografted in BALB/c mouse assessed as reduction in paw edema at 30 mg/kg, ip administered every 3 days for 15 days measured on day 12 and day 15 by plethysmograph analysis; assay type: functional, organism-based; parameters: dose 30 mg/kg
How it was run: (§1)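 Ehrlich tumor cells collected from ascitic fluid and counted by Trypan blue exclusion, viability above 90%. Cells diluted in 0.9% PBS to […]. Injected sub-plantar into right hind paw of Balb/C mice (20–35 g), 2.5 × 10⁶ viable cells. Compound given ip every 3 days over 15 days, vehicle 0.9% saline, 5-fluorouracil 10 mg/kg as positive control. Paw volume measured by plethysmometer every 3 days until sacrifice on day 15.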

[3] = system: UACC-62; experiment: Antitumor activity against human UACC62 cells by SRB colorimetric assay; assay type: functional, cell-based
How it was run: (§2)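 NCI sulforhodamine B colorimetric growth assay in 96-well plates. Each compound tested at four concentrations in 10-fold dilutions. Doxorubicin as positive control. IC50 taken from concentration–response curves as the concentration giving 50% reduction in cell growth versus untreated control cells.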

[4] = system: Mus musculus; experiment: Antiinflammatory activity in mouse Ehrlich Ascitic tumor xenografted BALB/c mouse assessed as reduction in paw edema at 30 mg/kg, ip administered every 3 days for 15 days by plethysmograph analysis; assay type: functional, organism-based; parameters: dose 30 mg/kg; how it was run: as §1
[5] = system: Mus musculus; experiment: Antitumor activity against mouse Ehrlich Ascitic tumor xenografted in BALB/c mouse assessed as reduction of tumor volume in paw at 30 mg/kg, ip administered every 3 days for 15 days measured on day 9 by plethysmograph analysis; assay type: functional, organism-based; parameters: dose 30 mg/kg; how it was run: as §1
[6] = system: Mus musculus; experiment: Acute toxicity in BALB/c mouse at 30 mg/kg, ip; assay type: organism-based; parameters: dose 30 mg/kg, route intraperitoneal; conditions: in vivo
[7] = system: 786-0; experiment: Antitumor activity against human 786-0 cells by SRB colorimetric assay; assay type: functional, cell-based; how it was run: as §2
[8] = system: HT-29; experiment: Antitumor activity against human HT-29 cells by SRB colorimetric assay; assay type: functional, cell-based; how it was run: as §2
[9] = system: K562; experiment: Antitumor activity against human K562 cells by SRB colorimetric assay; assay type: functional, cell-based; how it was run: as §2
[10] = system: MCF7; experiment: Antitumor activity against human MCF7 cells by SRB colorimetric assay; assay type: functional, cell-based; how it was run: as §2
[11] = system: NCI-H460; experiment: Antitumor activity against human NCI-H460 cells by SRB colorimetric assay; assay type: functional, cell-based; how it was run: as §2
[12] = Antitumor activity against human PCO3 cells by SRB colorimetric assay; assay type: functional, cell-based; how it was run: as §2
[13] = system: OVCAR; experiment: Antitumor activity against human OVCAR cells by SRB colorimetric assay; assay type: functional, cell-based; how it was run: as §2

O=c1[nH]cc(F)c(=O)[nH]1
Activity [1]: Active

CN(C)c1ccc(/C=N/NC(=O)c2cc3c([nH]c4ccccc43)c(-c3cccc([N+](=O)[O-])c3)n2)cc1
Activity [2]: Active | Activity [1]: Active | pIC50 [3]: 5.87 | Activity [4]: Active | Activity [5]: Active | Activity [6]: Non-toxic | pIC50 [7]: 7.40 | pIC50 [8]: 5.01 | pIC50 [9]: 6.62 | pIC50 [10]: 6.20 | pIC50 [11]: 5.68 | pIC50 [12]: 5.38 | pIC50 [13]: 6.72

COc1ccc(-c2nc(C(=O)NN=C3CCCCC3)cc3c2[nH]c2ccccc23)cc1
pIC50 [3]: 4.93 | pIC50 [7]: 4.73 | pIC50 [8]: 4.86 | pIC50 [9]: 4.99 | pIC50 [10]: 5.04 | pIC50 [11]: 4.70 | pIC50 [12]: 4.99 | pIC50 [13]: 4.89

Cn1c2ccccc2c2cc(C(=O)N/N=C/c3ccccc3Cl)nc(-c3ccccc3)c21
pIC50 [3]: < 4.00 | pIC50 [7]: < 4.00 | pIC50 [8]: < 4.00 | pIC50 [9]: < 4.00 | pIC50 [10]: < 4.00 | pIC50 [11]: < 4.00 | pIC50 [12]: < 4.00 | pIC50 [13]: < 4.00

COc1ccc(-c2nc(C(=O)NN=C3CCCC3)cc3c2[nH]c2ccccc23)cc1
pIC50 [3]: 4.12 | pIC50 [7]: < 4.00 | pIC50 [8]: < 4.00 | pIC50 [9]: < 4.00 | pIC50 [10]: < 4.00 | pIC50 [11]: < 4.00 | pIC50 [12]: < 4.00 | pIC50 [13]: < 4.00

CN(C)c1ccc(-c2nc(C(=O)NN=C3CCCC3)cc3c2[nH]c2ccccc23)cc1
pIC50 [3]: 4.73 | pIC50 [7]: < 4.00 | pIC50 [8]: 4.26 | pIC50 [9]: 4.87 | pIC50 [10]: 4.65 | pIC50 [11]: 4.09 | pIC50 [12]: 4.69 | pIC50 [13]: < 4.00

O=C(N/N=C/c1ccc([N+](=O)[O-])cc1)c1cc2c([nH]c3ccccc32)c(-c2ccccc2)n1
pIC50 [3]: 5.32 | pIC50 [7]: 4.53 | pIC50 [8]: 4.82 | pIC50 [9]: 5.37 | pIC50 [10]: 4.67 | pIC50 [11]: 5.29 | pIC50 [12]: 5.07 | pIC50 [13]: 4.84

CC(C)=NNC(=O)c1cc2c([nH]c3ccccc32)c(-c2cccc([N+](=O)[O-])c2)n1
pIC50 [3]: < 4.00 | pIC50 [7]: < 4.00 | pIC50 [8]: < 4.00 | pIC50 [9]: < 4.00 | pIC50 [10]: < 4.00 | pIC50 [11]: < 4.00 | pIC50 [12]: < 4.00 | pIC50 [13]: < 4.00

O=C(NN=C1CCCCC1)c1cc2c([nH]c3ccccc32)c(-c2ccc(O)cc2)n1
pIC50 [3]: 5.10 | pIC50 [7]: 4.83 | pIC50 [8]: 4.99 | pIC50 [9]: 4.99 | pIC50 [10]: 5.08 | pIC50 [11]: 4.88 | pIC50 [12]: 5.11 | pIC50 [13]: 4.88

O=C(NN=C1CCCCC1)c1cc2c([nH]c3ccccc32)c(-c2ccccc2Cl)n1
pIC50 [3]: 4.66 | pIC50 [7]: 4.61 | pIC50 [8]: 4.39 | pIC50 [9]: < 4.00 | pIC50 [10]: 5.21 | pIC50 [11]: 4.27 | pIC50 [12]: 4.74 | pIC50 [13]: 4.68

O=C(N/N=C/c1ccccc1Cl)c1cc2c([nH]c3ccccc32)c(-c2cccc([N+](=O)[O-])c2)n1
pIC50 [3]: 4.45 | pIC50 [7]: 4.77 | pIC50 [8]: 4.81 | pIC50 [9]: 4.17 | pIC50 [10]: 4.85 | pIC50 [11]: 4.54 | pIC50 [12]: 4.78 | pIC50 [13]: < 4.00

CN(C)c1ccc(/C=N/NC(=O)c2cc3c([nH]c4ccccc43)c(-c3ccc([N+](=O)[O-])cc3)n2)cc1
pIC50 [3]: < 4.00 | pIC50 [7]: < 4.00 | pIC50 [8]: < 4.00 | pIC50 [9]: < 4.00 | pIC50 [10]: < 4.00 | pIC50 [11]: < 4.00 | pIC50 [12]: < 4.00 | pIC50 [13]: < 4.00

O=C(NN=C1CCCCC1)c1cc2c([nH]c3ccccc32)c(-c2ccccc2)n1
pIC50 [3]: 4.51 | pIC50 [7]: < 4.00 | pIC50 [8]: 4.33 | pIC50 [9]: 4.25 | pIC50 [10]: 4.49 | pIC50 [11]: 4.16 | pIC50 [12]: 4.56 | pIC50 [13]: 4.11

CC(C)=NNC(=O)c1cc2c([nH]c3ccccc32)c(-c2ccccc2Cl)n1
pIC50 [3]: 4.72 | pIC50 [7]: < 4.00 | pIC50 [8]: 4.41 | pIC50 [9]: 4.66 | pIC50 [10]: 4.57 | pIC50 [11]: < 4.00 | pIC50 [12]: 4.59 | pIC50 [13]: 4.19

O=C(NN=C1CCCC1)c1cc2c([nH]c3ccccc32)c(-c2ccc(O)cc2)n1
pIC50 [3]: < 4.00 | pIC50 [7]: < 4.00 | pIC50 [8]: < 4.00 | pIC50 [9]: < 4.00 | pIC50 [10]: 4.11 | pIC50 [11]: < 4.00 | pIC50 [12]: < 4.00 | pIC50 [13]: < 4.00

CC(C)=NNC(=O)c1cc2c([nH]c3ccccc32)c(-c2ccccc2)n1
pIC50 [3]: 4.99 | pIC50 [7]: 4.79 | pIC50 [8]: 4.70 | pIC50 [9]: 5.17 | pIC50 [10]: 4.85 | pIC50 [11]: 4.70 | pIC50 [12]: 4.81 | pIC50 [13]: 4.58

O=C(N/N=C/c1ccccc1Cl)c1cc2c([nH]c3ccccc32)c(-c2ccccc2)n1
pIC50 [3]: 5.67 | pIC50 [7]: 5.67 | pIC50 [8]: 5.90 | pIC50 [9]: 5.84 | pIC50 [10]: 5.21 | pIC50 [11]: 5.34 | pIC50 [12]: 5.60 | pIC50 [13]: 5.55
